Sampled rows, rich in hits. Any-hit rate of the full collection: about 3.4%.
MEKK3 PB1 HTS = modulators (inhibitors or enhancers) of MEK5 binding to human MEKK3 PB1 domain. bead-based flow cytometry, Alexa488-MEK5 binding to MEKK3; actives lie on both sides; 0 = blocked by unlabeled MEK5, 100 = vehicle. binding response (% of control), % at 10 µM. actives 1.4% (n = 290,000). AID 1529;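 active = binding response more than 3 SD above or below the average of its plate-row segment, actives on both sides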;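 note: Alexa488 bead fluorescence after subtracting the streptavidin-only scavenger bead signal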
Target sequence (Q99759 whole entry, looked up, the tested form may be a part): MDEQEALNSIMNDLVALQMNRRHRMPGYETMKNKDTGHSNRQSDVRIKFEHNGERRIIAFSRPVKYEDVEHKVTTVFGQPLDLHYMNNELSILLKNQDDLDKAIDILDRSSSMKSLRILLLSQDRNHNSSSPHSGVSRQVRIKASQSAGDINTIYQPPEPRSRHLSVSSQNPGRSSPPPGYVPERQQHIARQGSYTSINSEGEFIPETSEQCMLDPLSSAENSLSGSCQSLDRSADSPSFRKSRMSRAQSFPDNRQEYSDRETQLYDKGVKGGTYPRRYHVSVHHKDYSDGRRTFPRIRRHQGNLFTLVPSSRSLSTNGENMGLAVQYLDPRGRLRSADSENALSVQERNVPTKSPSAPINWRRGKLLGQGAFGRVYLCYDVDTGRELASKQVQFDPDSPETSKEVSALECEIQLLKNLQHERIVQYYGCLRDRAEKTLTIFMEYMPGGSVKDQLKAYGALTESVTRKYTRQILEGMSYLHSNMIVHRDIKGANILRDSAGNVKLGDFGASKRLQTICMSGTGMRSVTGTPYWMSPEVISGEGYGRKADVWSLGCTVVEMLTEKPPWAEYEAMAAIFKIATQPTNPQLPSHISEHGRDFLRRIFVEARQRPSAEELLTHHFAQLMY
MEKK2mut PB1 HTS = signal of MEK5 binding to mutant human MEKK2 PB1 domain; bead flow cytometry, Alexa488-MEK5 binding to MEKK2 mutant; percent response, % at 10 µM; actives 0.35% (n = 290,000); in the data active = percent response above about 24%, passing the limit was not always enough
IMP-1 inhibitor = inhibitors of Pseudomonas aeruginosa IMP-1 metallo-beta-lactamase. actives 0.45% (n = 290,000). inhibition, % at 5.6 µM. purified IMP-1, nitrocefin hydrolysis, epi-absorbance fluorescence;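 active = inhibition above the mean plus 3 SD of all compounds in the same screening run, cut at about 4.5% in these data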;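 note: 0% = IMP-1 with DMSO and 100% = DMSO wells lacking enzyme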
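Material – recombinant IMP-1 enzyme, purified · Amount – IMP-1 0.2 nM before substrate addition · Medium – HEPES buffer pH 7.1 with ZnSO4 and Brij 35 · Timing – 25 °C, 15 min preincubation, 25 min reaction · Measured by – plate fluorescence quenching by hydrolysis product, ex 480/em 530 nm · Read-out – percent enzyme inhibition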
VIM-2 inhibitor = blocks Pseudomonas aeruginosa VIM-2 metallo-beta-lactamase; purified VIM-2, nitrocefin hydrolysis, epi-absorbance fluorescence; inhibition, % at 5.6 µM; actives 0.89% (n = 290,000); AID 1527;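 active = inhibition above the mean of all tested compounds plus 3 SD, cutoff set per screening run, cut at about 7.5% in these data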;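 note: red hydrolysis product quenches plate fluorescence so inhibitors raise well fluorescence; 0% = enzyme with DMSO and 100% = DMSO without enzyme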
MEKK2wt PB1 HTS = raises or lowers MEK5 binding to wildtype human MEKK2 PB1 domain; binding response (% of control), % at 10 µM; bead flow cytometry, Alexa488-MEK5 binding to MEKK2 WT; actives lie on both sides; Q9Y2U5; actives 1.1% (n = 290,000); in the data active = binding response below about 67% or above about 130%
* marks the source's active call; other numbers are inactive results; ? = inconclusive; . = no result shown.

SMILES	MEKK3 PB1 HTS	MEKK2mut PB1 HTS	IMP-1 inhibitor	VIM-2 inhibitor	MEKK2wt PB1 HTS
COC(=O)c1ccccc1NC(=S)NC(=O)c1ccccc1	97.0	6.0	4.7*	-1.3	94.0
O=C(Nc1ccc(Cl)cc1)OCc1cn(-c2ccccc2)nn1	111.0	0.0	7.5*	-3.4	112.0
Cc1ccc2nc(Nc3ccc(F)cc3)c3nncn3c2c1	98.0	0.0	7.6*	0.8	100.0
Cc1ccc(-n2ncc3c(=O)n(-c4ccc(C)c(C)c4)c(C)nc32)cc1	102.0	1.0	-0.7	-1.9	97.0
Nc1cn(C2OC(CO)C(O)C2O)c(=O)[nH]c1=O (stereo not drawn)	105.0	4.0	6.3*	-1.0	107.0
O=C(COC(=O)c1ccco1)NCC1CCCO1 (stereo not drawn)	95.0	0.0	-2.0	-3.9	99.0
CC(=O)c1c(C)[nH]c(C(=O)Nc2cccc(S(=O)(=O)N3CCOCC3)c2)c1C	102.0	18.0	0.2	-0.8	111.0
O=C(CCSc1ccccc1)Nc1ccc(S(=O)(=O)N2CCOCC2)cc1	105.0	3.0	46.6*	-0.5	106.0
Cc1cc(OCC(=O)N2CCOCC2)cc2oc(=O)c3ccccc3c12	87.0	-15.0	-1.8	9.5*	91.0
COc1cccc(NC(=O)c2ccc(N3C(=O)C4CC=C(C)CC4C3=O)cc2)c1 (stereo not drawn)	105.0	4.0	-1.5	-2.6	104.0
Cc1ccc(-n2nc3c(=O)n(CC(=O)NCCc4ccc(Cl)cc4)nc(C)c3c2C)cc1	100.0	5.0	18.1*	-2.1	103.0
COC(=O)c1cc(S(=O)(=O)N2CCN(c3ccc(C(C)=O)cc3)CC2)c[nH]1	98.0	-4.0	0.3	3.9	101.0
Cc1cc(C)c2cccc(N)c2n1	100.0	-8.0	-4.7	-4.3	93.0
CCC(=O)N1CCN(c2cc(NCC3CCCO3)c(F)cc2[N+](=O)[O-])CC1 (stereo not drawn)	96.0	3.0	-1.7	-1.3	106.0
Cc1cccc(N2CC(C(=O)O)CC2=O)c1C (stereo not drawn)	99.0	16.0	-2.1	-0.9	95.0
COc1ccc(-c2nn(C)c(=O)c3ccccc23)cc1CNC(=O)c1ccco1	106.0	2.0	-0.3	8.9*	101.0
Cn1cc(CN2CCN(c3ccc(Cl)cn3)CC2)c(-c2ccccc2F)n1	92.0	-11.0	-0.7	0.1	89.0
O=C(CSc1nnc(Cc2cc(=O)[nH]c(=O)[nH]2)n1-c1ccc(Cl)cc1)NCC1CCCO1 (stereo not drawn)	101.0	17.0	-0.4	-1.7	8.0*
CC(=O)N1c2ccc(S(=O)(=O)N(C)CC(=O)Nc3ccccc3C)cc2CC1C (stereo not drawn)	102.0	-2.0	4.8*	-4.1	98.0
CCn1c(C)c(C)c2cc(C(=O)NCCN3CCOCC3)ccc21	95.0	1.0	-1.8	-3.0	98.0
Nc1nonc1C(=O)NCCN=Cc1cc(Cc2ccccc2)cc(Br)c1O	.	.	8.7*	-4.2	.
O=C(Nc1ccc(F)c(F)c1)C1CCCN(S(=O)(=O)c2cnc[nH]2)C1 (stereo not drawn)	102.0	1.0	-1.5	1.5	101.0
COc1ccc2c(c1)nc(SCC(=O)C(C)(C)C)n2C	102.0	6.0	-0.9	-0.6	105.0
CC(=O)c1ccc(NC(=O)c2cccc(N3C(=O)c4ccccc4C3=O)c2)cc1	89.0	-16.0	7.7*	-0.3	79.0
NC(=O)c1c(NC(=O)C2CC=CCC2C(=O)O)sc2c1CCCCC2 (stereo not drawn)	96.0	4.0	5.7*	-1.2	100.0
SMILES	MEKK3 PB1 HTS	MEKK2mut PB1 HTS	IMP-1 inhibitor	VIM-2 inhibitor	MEKK2wt PB1 HTS
C=CCOCCN1C(=O)C2C(c3ccccc3)C=CC(c3ccccc3)C2C1=O (stereo not drawn)	94.0	-1.0	15.1*	-0.1	95.0
CC(C)C[C@H](NC(=O)c1nc[nH]c1C(=O)NC1CCN(C(=O)OC(C)(C)C)CC1)C(=O)OC(C)(C)C	92.0	-5.0	-3.2	-4.4	98.0
Cc1ccc(S(=O)(=O)N2CCN(C(=O)c3ccc(Cl)nc3)CC2)cc1	98.0	-5.0	-2.5	-2.1	94.0
O=C(Nc1cccc(O)c1)c1cccc(S(=O)(=O)N2CCCC2)c1	102.0	6.0	-4.8	-2.3	106.0
COC(=O)c1c(NC(=O)CC2Nc3cc(C)c(C)cc3NC2=O)sc(C)c1C (stereo not drawn)	100.0	9.0	4.6*	-1.1	95.0
CCOc1ccc2[nH]c(C)c(CN3CCN(C)CC3)c(=O)c2c1	109.0	11.0	-0.9	-3.0	110.0
CN(C)CCSc1nnc2[nH]c3ccccc3c2n1	99.0	-3.0	-0.6	10.2*	97.0
Cc1cc(NCCCO)n2c(nc3ccccc32)c1C#N	105.0	2.0	-2.5	6.4	102.0
CCOc1ccc(/C=N/Nc2cc(C)nc(N3CCOCC3)n2)cc1	96.0	-1.0	-2.2	-2.0	102.0
Cc1ccccc1NC1=C(Cl)C(=O)N(C2CCCCC2)C1=O	107.0	3.0	8.2*	-2.1	103.0
O=c1c(Cl)c(N2CCNCC2)cnn1C12CC3CC(CC(C3)C1)C2	102.0	-11.0	-3.7	-2.3	95.0
CN1CCN(C(=O)CCCN2C(=O)/C(=C/c3cccc(Br)c3)SC2=S)CC1	105.0	20.0	2.2	11.5*	122.0
CC(C)N(Cc1nc(-c2ccccc2)no1)C(=O)C(C)(C)C	99.0	1.0	-2.7	-1.0	101.0
CCn1c(=O)c2sccc2n2c(CCCC(=O)NC3CCN(Cc4ccccc4)CC3)nnc12	108.0	7.0	-2.6	8.0*	108.0
O=C(CSc1ccc2nnc(-c3ccccn3)n2n1)Nc1ccccc1	102.0	1.0	-1.8	0.0	102.0
Cc1ccccc1NC(=O)C1c2cccc[n+]2CC(=O)N1c1c(C)cccc1C (stereo not drawn)	114.0	6.0	14.2*	-1.4	105.0
C/C=C\C=C/C(=O)Nc1cccc(C2=NOC3(C2)C[C@@H](C(N)=O)N(C(=O)COc2ccc(Cl)cc2)C3)c1 (stereo partly drawn)	95.0	2.0	.	.	97.0
COc1cc(NC(=O)Cn2c(-c3cncs3)nc3ccccc32)cc(OC)c1OC	?	-9.0	-3.4	8.6*	?
c1cnc(SCCOc2cccc3ccccc23)nc1	111.0	4.0	4.8*	-1.5	101.0
O=C(O)c1ccc(Cn2ccc3ccccc32)o1	105.0	4.0	-2.2	-2.1	104.0
CCCCC1(C)OC(=O)C(=Cc2ccc(-c3ccc(Cl)c(C(=O)O)c3)o2)C(=O)O1 (stereo not drawn)	94.0	-6.0	28.7*	2.4	96.0
CCC(c1nnc(SCC(=O)Nc2cccc(S(N)(=O)=O)c2)n1-c1ccc(OC)cc1)N(C)C (stereo not drawn)	102.0	4.0	-2.0	-2.2	105.0
Cc1ccc(C)c(S(=O)(=O)N2CCCOC2CNC(=O)C(=O)NCc2cccnc2)c1 (stereo not drawn)	105.0	-3.0	-1.6	-2.9	101.0
Cc1cc(OC(C)C(=O)NCc2ccncc2)c2c(C)cc(=O)oc2c1 (stereo not drawn)	101.0	3.0	-5.1	-0.3	101.0
CCOc1ccc2c(c1)c1nc3ccccc3nc1n2C	101.0	-2.0	0.0	8.4*	100.0
Cc1sc2nc(SCC(=O)N3CCN(CCO)CC3)n(-c3ccccc3)c(=O)c2c1C	100.0	1.0	-1.4	23.6*	101.0
CCOC(=O)c1ccc(NC(=S)N(CCCN2CCCC2)Cc2cccs2)cc1	107.0	9.0	-2.5	-2.0	124.0

Compound activity from PubChem BioAssay.
